Test results: ChEMBL document CHEMBL1138683 (J Med Chem, 2004)

Assays:
[1] = Anti convulsant activity administered intra peritoneally to mouse for toxicity at 4 hr with dose of 30 mg/kg; 0/2= No of animals exhibiting toxicity /No of animals tested; format: organism-based; parameters: dose 30 mg/kg; conditions: in vivo, ip
[2] = system: Mus musculus; test: Anti convulsant activity administered intra peritoneally to mouse at maximal electroshock test at 0.5 hr after the drug administered with dose of 100 mg/kg; 0/3= No of animals protected /No of animals tested; format: functional
[3] = Anti convulsant activity administered intra peritoneally to mouse for toxicity at 4 hr with dose of 100 mg/kg; 0/4= No of animals exhibiting toxicity /No of animals tested; format: organism-based; parameters: dose 100 mg/kg; conditions: in vivo, ip
[4] = system: Mus musculus; test: Anti convulsant activity administered intra peritoneally to mouse at maximal electroshock test at 4 hr after the drug administered with dose of 30 mg/kg; 0/1= No of animals protected /No of animals tested; format: functional
[5] = system: Mus musculus; test: Anti convulsant activity administered intra peritoneally to mouse for subcutaneous metrazol test at 0.5 hr with dose of 100 mg/kg; 0/1= No of animals protected /No of animals tested; format: functional
[6] = system: Mus musculus; test: Anti convulsant activity administered intra peritoneally to mouse at maximal electroshock test at 4 hr after the drug administered with dose of 300 mg/kg; 0/1= No of animals protected /No of animals tested; format: functional
[7] = system: Mus musculus; test: Anti convulsant activity administered intra peritoneally to mouse for subcutaneous metrazol test at 0.5 hr with dose of 300 mg/kg; 1/1= No of animals protected /No of animals tested; format: functional
[8] = system: Mus musculus; test: Anti convulsant activity administered intra peritoneally to mouse for subcutaneous metrazol test at 4 hr with dose of 300 mg/kg; 0/1= No of animals protected /No of animals tested; format: functional
[9] = system: Mus musculus; test: Anti convulsant activity administered intra peritoneally to mouse for subcutaneous metrazol test at 4 hr after the drug administered with dose of 100 mg/kg; 0/1= No of animals protected /No of animals tested; format: functional
[10] = system: Mus musculus; test: Anti convulsant activity administered intra peritoneally to mouse at maximal electroshock test at 0.5 hr after the drug administered with dose of 300 mg/kg; 1/1= No of animals protected /No of animals tested; format: functional
[11] = system: Rattus norvegicus; test: Anticonvulsant activity after oral administration of 30 mg/kg dose after 15 min in rats; + means 25% of the animals protected; format: functional, organism-based; parameters: dose 30 mg/kg
Summary of the method: (§1)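 Oral dosing of rats at a single dose, compound dissolved or suspended in 0.5% methylcellulose. Protection in the MES or scMet test checked 15 min, 30 min, 1 h, 2 h and 4 h after dosing. Scored as 25/50/75/100% of animals protected (+ to ++++), – for none.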

[12] = system: Rattus norvegicus; test: Anticonvulsant activity after oral administration of 30 mg/kg dose after 4 hr in rats; +means 25% of animals protected; format: functional, organism-based; parameters: dose 30 mg/kg; summary of the method: as §1
[13] = system: Mus musculus; test: Anti convulsant activity administered intra peritoneally to mouse at maximal electroshock test at 0.5 h after the drug administered with dose of 30 mg/kg; 0/1= No of animals protected /No of animals tested; format: functional
[14] = system: Mus musculus; test: Anti convulsant activity administered intra peritoneally to mouse for subcutaneous metrazol test at 0.5 hr with dose of 30 mg/kg; 0/1= No of animals protected /No of animals tested; format: functional
[15] = system: Mus musculus; test: Anti convulsant activity administered intra peritoneally to mouse for subcutaneous metrazol test at 4 hr after the drug administered with dose of 30 mg/kg; 0/1= No of animals protected /No of animals tested; format: functional; conditions: route intraperitoneal
[16] = Anti convulsant activity administered intra peritoneally to mouse for toxicity at 0.5 hr with dose of 30 mg/kg; 0/4= No of animals exhibiting toxicity /No of animals tested; format: organism-based; parameters: dose 30 mg/kg; conditions: in vivo, ip
[17] = Anti convulsant activity administered intra peritoneally to mouse for toxicity at 0.5 hr with dose of 300 mg/kg; 4/4= No of animals exhibiting toxicity /No of animals tested; format: organism-based; parameters: dose 300 mg/kg; conditions: in vivo, ip
[18] = Anti convulsant activity administered intra peritoneally to mouse for toxicity at 0.5 hr with dose of 100 mg/kg; 0/8= No of animals exhibiting toxicity /No of animals tested; format: organism-based; parameters: dose 100 mg/kg; conditions: in vivo, ip
[19] = system: Mus musculus; test: Anti convulsant activity administered intra peritoneally to mouse at maximal electroshock test at 4 hr after the drug administered with dose of 100 mg/kg; 0/3= No of animals protected /No of animals tested; format: functional
[20] = Anti convulsant activity administered intra peritoneally to mouse for toxicity at 4 hr with dose of 300 mg/kg; 1/2= No of animals exhibiting toxicity /No of animals tested; format: organism-based; parameters: dose 300 mg/kg; conditions: in vivo, ip
[21] = system: Mus musculus; test: Anticonvulsant activity administered intra peritoneally to mouse for protective index of subcutaneous metrazol test; format: functional
[22] = system: Rattus norvegicus; test: Anticonvulsant activity administered orally to rat for protective index of subcutaneous metrazol test; format: functional
[23] = system: Rattus norvegicus; test: Anticonvulsant activity after oral administration of 50 mg/kg dose after 30 min in rats; ++ means 50% of animals protected; format: functional, organism-based; parameters: dose 50 mg/kg
Summary of the method: (§2)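 Rats dosed orally with compound dissolved or suspended in 0.5% methylcellulose (0.04 mL per 10 g body weight). Anticonvulsant protection (MES or scMet) and toxicity scored at 15 min, 30 min, 1 h, 2 h and 4 h after dosing. Graded in steps of 25% of animals protected or showing toxicity.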

[24] = system: Rattus norvegicus; test: Anticonvulsant activity after oral administration of 100 mg/kg dose after 30 min in rats; +means 25% of animal protected; format: functional, organism-based; parameters: dose 100 mg/kg; summary of the method: as §1
[25] = system: Mus musculus; test: Anti convulsant activity administered intra peritoneally to mouse for subcutaneous metrazol test at 0.5 h with dose of 300 mg/kg; 0/1= No of animals protected /No of animals tested; format: functional
[26] = system: Mus musculus; test: Anti convulsant activity administered intra peritoneally to mouse at maximal electroshock test at 4 hr after the drug administered with dose of 300 mg/kg; 1/1= No of animals protected /No of animals tested; format: functional
[27] = system: Rattus norvegicus; test: Anticonvulsant activity after oral administration of 50 mg/kg dose after 4 hr in rats;+ means 25% of the animals protected; format: functional, organism-based; parameters: dose 50 mg/kg; summary of the method: as §2
[28] = system: Rattus norvegicus; test: Anticonvulsant activity after oral administration of 100 mg/kg dose after 2 hr in rats; + means 25% of the animals protected; format: functional, organism-based; parameters: dose 100 mg/kg; summary of the method: as §1
[29] = system: Rattus norvegicus; test: Anticonvulsant activity after oral administration of 100 mg/kg dose after 15 min in rats;+means 25% of the animals protected; format: functional, organism-based; parameters: dose 100 mg/kg; summary of the method: as §1
[30] = Anti convulsant activity administered intra peritoneally to mouse for toxicity at 0.5 hr with dose of 100 mg/kg; 1/8= No of animals exhibiting toxicity /No of animals tested; format: organism-based; parameters: dose 100 mg/kg; conditions: in vivo, ip
[31] = system: Rattus norvegicus; test: Anticonvulsant activity after oral administration of 50 mg/kg dose after 30 min in rats; + means 25% of the animal protected; format: functional, organism-based; parameters: dose 50 mg/kg; summary of the method: as §1
[32] = system: Rattus norvegicus; test: Anticonvulsant activity after oral administration of 50 mg/kg dose after 15 min in rats; ++ means 50% of the animal protected; format: functional, organism-based; parameters: dose 50 mg/kg; summary of the method: as §1
[33] = system: Rattus norvegicus; test: Anticonvulsant activity after oral administration of 100 mg/kg dose after 1 hr in rats; + means 25% of the animals protected; format: functional, organism-based; parameters: dose 100 mg/kg; summary of the method: as §1
[34] = system: Rattus norvegicus; test: Anticonvulsant activity after oral administration of 50 mg/kg dose after 2 hr in rats; ++ means 50% of the animal is protected; format: functional, organism-based; parameters: dose 50 mg/kg; summary of the method: as §1
[35] = Anti convulsant activity administered intra peritoneally to mouse for toxicity at 4 hr with dose of 300 mg/kg; 0/2= No of animals exhibiting toxicity /No of animals tested; format: organism-based; parameters: dose 300 mg/kg; conditions: in vivo, ip
[36] = system: Mus musculus; test: Anticonvulsant activity administered intra peritoneally to mouse at maximal electro shock test; the interval in parenthesis stands for 95% confidence interval; format: functional
[37] = Anticonvulsant activity administered intra peritoneally to mouse for toxicity; conditions: in vivo, ip
[38] = system: Mus musculus; test: Anticonvulsant activity administered intra peritoneally to mouse at subcutaneous metrazol test; format: functional; conditions: sc

| SMILES | Toxicity [1] | Activity [2] | Toxicity [3] | Activity [4] | Activity [5] | Activity [6] | Activity [8] | Activity [9] | Activity [10] | Activity [13] | Activity [14] | Activity [15] | Toxicity [16] | Toxicity [17] | Toxicity [18] | Activity [19] | Toxicity [20] | Activity [25] | also measured |
| --- | --- | --- | --- | --- | --- | --- | --- | --- | --- | --- | --- | --- | --- | --- | --- | --- | --- | --- | --- |
| CC1(C)C(C(=O)NCCF)C1(C)C | 0 | 0 | 0 | 0 | 0 | 0 | 1 | 0 | 1 | 0 | 0 | 0 | 0 | 4 | 0 | 0 | 1 | – | Activity [7]: 1; Activity [11]: 25% of animals protected; Activity [12]: 25% of animals protected |
| CC1(C)C(C(N)=O)C1(C)C | – | – | – | – | – | – | – | – | – | – | – | – | – | – | – | – | – | – | Activity [21]: 1.7; Activity [22]: 7.3 |
| CN(C)C(=O)C1C(C)(C)C1(C)C | 0 | 0 | 0 | 0 | 0 | 0 | 0 | 0 | 1 | 0 | 0 | 0 | 0 | 4 | 0 | 0 | 1 | 0 | Activity [23]: 25% of animal protected; Activity [24]: 25% of animal protected |
| CNC(=O)NC(=O)C1C(C)(C)C1(C)C | 0 | 0 | 0 | 0 | 0 | – | 0 | 0 | 1 | 0 | 0 | 0 | 0 | 4 | – | 0 | – | 0 | Activity [26]: 1; Activity [27]: 25% of the animal protected; Activity [28]: 25% of the animal protected; Anticonvulsant Activity [29]: 25% of the animals protected; Toxicity [30]: 1; Activity [31]: 25% of the animal protected; Activity [32]: 25% of the animal protected; Activity [33]: 25% of the animal protected; Activity [34]: 25% of the animal protected; Toxicity [35]: 0 |
| CC1(C)C(C(=O)NCO)C1(C)C | – | – | – | – | – | – | – | – | – | – | – | – | – | – | – | – | – | – | ED50 [36]: > 220 mg/kg; TD50 [37]: 146 mg/kg; ED50 [38]: 120 mg/kg |
